Data from ChEMBL document CHEMBL1777717, “Potent and selective oxindole-based vasopressin 1b receptor antagonists with improved pharmacokinetic properties” (Bioorg Med Chem Lett, 2011).
The source made the active and inactive calls. No cut-off for these calls is given here.

How the values were obtained:
[1] = target: T1, Vasopressin V1b receptor (Homo sapiens, UniProt P47901); experiment: Displacement of [3H]AVP from human vasopressin V1b receptor expressed in CHO cells by scintillation counting; format: cell-based
T1 sequence (P47901 whole entry): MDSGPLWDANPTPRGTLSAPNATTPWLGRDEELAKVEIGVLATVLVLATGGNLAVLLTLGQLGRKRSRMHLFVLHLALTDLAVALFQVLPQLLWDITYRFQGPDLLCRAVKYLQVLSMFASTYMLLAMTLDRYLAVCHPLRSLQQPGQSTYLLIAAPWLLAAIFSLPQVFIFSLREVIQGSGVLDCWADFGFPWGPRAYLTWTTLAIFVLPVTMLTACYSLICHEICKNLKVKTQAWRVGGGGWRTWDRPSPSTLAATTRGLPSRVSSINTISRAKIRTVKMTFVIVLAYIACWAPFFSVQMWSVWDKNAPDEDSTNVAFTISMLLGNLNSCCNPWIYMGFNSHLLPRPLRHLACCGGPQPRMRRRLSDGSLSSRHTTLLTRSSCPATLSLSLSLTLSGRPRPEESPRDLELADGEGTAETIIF

[2] = target: Vasopressin V1a receptor (Homo sapiens, UniProt P37288); experiment: Displacement of [3H]AVP from human vasopressin V1a receptor expressed in CHO cells by scintillation counting; format: cell-based
Procedure, shortened: (§1)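 Ki from radioligand displacement at the human receptor, run per a previously published protocol; each value is the mean of at least two experiments.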

[3] = target: Vasopressin V2 receptor (Homo sapiens, UniProt P30518); experiment: Displacement of [3H]AVP from human vasopressin V2 receptor expressed in CHO cells by scintillation counting; format: cell-based; procedure, shortened: as §1
[4] = target: T2, Oxytocin receptor (Homo sapiens, UniProt P30559); experiment: Displacement of radiolabeled oxytocin from human oxytocin receptor expressed in CHO cells by scintillation counting; format: cell-based; procedure, shortened: as §1
T2 sequence (P30559 whole entry): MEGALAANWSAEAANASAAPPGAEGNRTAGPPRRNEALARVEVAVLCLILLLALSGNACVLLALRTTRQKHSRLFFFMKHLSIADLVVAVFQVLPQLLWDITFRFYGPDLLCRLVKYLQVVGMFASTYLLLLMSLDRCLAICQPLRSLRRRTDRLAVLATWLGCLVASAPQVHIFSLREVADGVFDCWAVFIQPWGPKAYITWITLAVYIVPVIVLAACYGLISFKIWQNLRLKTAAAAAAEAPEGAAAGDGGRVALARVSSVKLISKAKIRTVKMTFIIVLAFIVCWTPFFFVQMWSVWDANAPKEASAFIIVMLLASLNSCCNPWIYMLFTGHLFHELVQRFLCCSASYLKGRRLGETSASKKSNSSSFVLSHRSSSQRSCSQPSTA

[5] = Intrinsic clearance in human liver microsomes measured up to 40 mins by HPLC-MS method; format: ADME, Microsome
Procedure, shortened: (§2)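 Intrinsic clearance determined by liver microsome incubation using a previously published procedure, reported in µL/min/mg; each value is the mean of at least two experiments.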

[6] = Intrinsic clearance in rat liver microsomes measured up to 40 mins by HPLC-MS method; format: ADME, Microsome; procedure, shortened: as §2
[7] = organism: Homo sapiens; experiment: Selectivity ratio of Ki for human vasopressin V1b receptor over Ki for human vasopressin V1a receptor
[8] = organism: Homo sapiens; experiment: Selectivity ratio of Ki for human vasopressin V1b receptor over Ki for human vasopressin V2 receptor
[9] = organism: Homo sapiens; experiment: Selectivity ratio of Ki for human vasopressin V1b receptor over Ki for human oxytocin receptor
[10] = Terminal half life in rat at 2 mg/kg, iv; format: ADME, organism-based; parameters: dose 2 mg/kg, route intravenous; settings: in vivo, read-out: beta t1/2 (converted)
[11] = Volume of distribution at steady state in rat at 2 mg/kg, iv; format: ADME, organism-based; parameters: dose 2 mg/kg, route intravenous; settings: in vivo, read-out: Vdss
[12] = Clearance in rat plasma at 2 mg/kg, iv; format: ADME, organism-based; parameters: dose 2 mg/kg, route intravenous
[13] = Oral bioavailability in rat plasma at 10 mg/kg; format: ADME, organism-based
[14] = Ratio of AUC in brain to plasma in rat at 10 mg/kg, ip; format: ADME, organism-based; parameters: dose 10 mg/kg, route intraperitoneal; settings: brain and plasma, read-out: Ratio AUC
[15] = system: Rattus norvegicus; experiment: Antidepressant activity in rat at 3 mg/kg, ip by forced swimming test; format: functional, organism-based; parameters: dose 3 mg/kg

Chain of Vasopressin V2 receptor (P30518 whole entry): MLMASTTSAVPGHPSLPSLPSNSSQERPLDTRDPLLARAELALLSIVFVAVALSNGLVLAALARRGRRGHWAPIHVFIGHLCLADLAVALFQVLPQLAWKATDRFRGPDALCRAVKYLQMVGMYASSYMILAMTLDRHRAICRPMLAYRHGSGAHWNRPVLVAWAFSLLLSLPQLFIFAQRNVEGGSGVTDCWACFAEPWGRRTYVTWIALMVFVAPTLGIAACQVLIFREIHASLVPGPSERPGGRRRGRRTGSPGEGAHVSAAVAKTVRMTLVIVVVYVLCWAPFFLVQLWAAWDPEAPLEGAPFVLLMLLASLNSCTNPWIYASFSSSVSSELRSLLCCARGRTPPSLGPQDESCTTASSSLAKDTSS
Chain of Vasopressin V1a receptor (P37288 whole entry): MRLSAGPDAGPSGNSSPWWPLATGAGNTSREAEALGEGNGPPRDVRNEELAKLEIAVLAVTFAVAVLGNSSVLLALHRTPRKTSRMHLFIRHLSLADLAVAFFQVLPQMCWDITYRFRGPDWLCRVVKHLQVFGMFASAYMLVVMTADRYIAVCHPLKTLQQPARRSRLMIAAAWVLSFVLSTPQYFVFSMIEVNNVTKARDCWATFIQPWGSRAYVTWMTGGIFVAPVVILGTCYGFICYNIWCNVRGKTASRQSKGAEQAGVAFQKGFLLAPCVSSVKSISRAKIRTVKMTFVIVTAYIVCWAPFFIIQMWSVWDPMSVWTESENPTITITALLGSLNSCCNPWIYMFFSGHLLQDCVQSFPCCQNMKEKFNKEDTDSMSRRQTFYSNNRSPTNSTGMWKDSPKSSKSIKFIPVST

| Compound | Ki [1] | Ki [2] | Ki [3] | Ki [4] | microsomal CLint [5] | microsomal CLint [6] | Ratio Ki [7] | Ratio Ki [8] | Ratio Ki [9] | half-life [10] | Vd [11] | clearance [12] | bioavailability [13] | Kp [14] | Activity [15] |
| --- | --- | --- | --- | --- | --- | --- | --- | --- | --- | --- | --- | --- | --- | --- | --- |
| COc1ccc(S(=O)(=O)N2C(=O)[C@@](c3cc(CN4CCN(C)CC4)ccc3OC)(N3CCC[C@H]3C(=O)N(C)C)c3cc(Cl)ccc32)cc1 | 0.03 nM | 13 nM | > 1000 nM | 20 nM | 414 µL/min/mg | 78 µL/min/mg | > 100 | > 100 | > 100 | – | – | – | – | – | – |
| COc1ccc(S(=O)(=O)N2C(=O)[C@@](c3cccnc3OC)(N3CCCC3c3ccccn3)c3cc(Cl)ccc32)c(OC)c1 (mixture of isomers) | 786 nM | – | – | – | 183 µL/min/mg | 702 µL/min/mg | – | – | – | – | – | – | – | – | – |
| COc1ccc(S(=O)(=O)N2C(=O)[C@@](c3cc(CN4CCCC4)ccc3OC)(N3CCC[C@H]3c3ncco3)c3cc(Cl)ccc32)cc1 | 1.2 nM | 193 nM | > 1000 nM | 170 nM | 80 µL/min/mg | 164 µL/min/mg | – | – | – | – | – | – | – | – | – |
| COc1ccc(S(=O)(=O)N2C(=O)[C@@](c3cccnc3OC)(N3CCC[C@H]3c3ncco3)c3cc(Cl)ccc32)cc1 | 20 nM | – | – | – | 75 µL/min/mg | 356 µL/min/mg | – | – | – | – | – | – | – | – | – |
| COc1ccc(S(=O)(=O)N2C(=O)[C@@](c3ccc(CN4CCCC4)cc3OC)(N3CCC[C@H]3C(=O)N(C)C)c3cc(Cl)ccc32)cc1 | 0.08 nM | 101 nM | > 1000 nM | 28 nM | 127 µL/min/mg | 106 µL/min/mg | > 100 | > 100 | > 100 | – | – | – | – | – | – |
| COc1ccc(S(=O)(=O)N2C(=O)[C@@](c3cccnc3OC)(N3CCCC3c3ccccc3)c3cc(Cl)ccc32)c(OC)c1 (mixture of isomers) | > 10000 nM | – | – | – | – | – | – | – | – | – | – | – | – | – | – |
| COc1ccc(S(=O)(=O)N2C(=O)[C@@](c3ccc(CN4CCN(C)CC4)cc3OC)(N3CCC[C@H]3C(=O)N(C)C)c3cc(Cl)ccc32)cc1 | 0.04 nM | 15 nM | > 1000 nM | 7 nM | 378 µL/min/mg | 56 µL/min/mg | > 100 | > 100 | > 100 | – | – | – | – | – | – |
| COc1ccc(S(=O)(=O)N2C(=O)[C@@](c3nccnc3OC)(N3C[C@H](O)C[C@H]3C(=O)N(C)C)c3cc(Cl)ccc32)c(OC)c1 | 26 nM | 500 nM | > 1000 nM | 271 nM | 302 µL/min/mg | 1030 µL/min/mg | – | – | – | – | – | – | – | – | – |
| COc1ccc(S(=O)(=O)N2C(=O)[C@@](c3cccnc3OC)(N3CCCC3c3nccs3)c3cc(Cl)ccc32)c(OC)c1 (mixture of isomers) | 276 nM | – | – | – | 373 µL/min/mg | 476 µL/min/mg | – | – | – | – | – | – | – | – | – |
| CNCc1ccc(OC)c([C@@]2(N3CCC[C@H]3c3ncco3)C(=O)N(S(=O)(=O)c3ccc(OC)cc3)c3ccc(Cl)cc32)c1 | 3.9 nM | 243 nM | > 1000 nM | 135 nM | 64 µL/min/mg | 62 µL/min/mg | – | – | – | 3.3 h | 13 L/kg | 50 mL/min/kg | 68% | 0.31 | Active |
| COc1ccc(S(=O)(=O)N2C(=O)[C@@](c3cccnc3OC)(N3CCC[C@H]3C(=O)N(C)C)c3cc(Cl)ccc32)c(OC)c1 | 3.8 nM | 219 nM | > 1000 nM | 62 nM | 359 µL/min/mg | 446 µL/min/mg | – | – | – | – | – | – | – | – | – |
| COc1ccc(S(=O)(=O)N2C(=O)[C@@](c3ccccc3OC)(N3C[C@H](O)C[C@H]3C(=O)N(C)C)c3cc(Cl)ccc32)c(OC)c1 | – | – | – | – | 343 µL/min/mg | 432 µL/min/mg | – | – | – | 0.5 h | 2.8 L/kg | 86.7 mL/min/kg | 12% | 0.03 | – |
| COc1ccc(S(=O)(=O)N2C(=O)[C@@](c3cc(CN4CCCC4)ccc3OC)(N3CCC[C@H]3C(=O)N(C)C)c3cc(Cl)ccc32)c(OC)c1 | 0.26 nM | 74 nM | > 1000 nM | 29 nM | 394 µL/min/mg | 148 µL/min/mg | – | – | – | – | – | – | – | – | – |
| COc1ccc(S(=O)(=O)N2C(=O)[C@@](c3cc(CN4CCN(C)CC4)ccc3OC)(N3CCC[C@H]3c3ncco3)c3cc(Cl)ccc32)cc1 | 1.3 nM | 231 nM | > 1000 nM | 89 nM | 76 µL/min/mg | 56 µL/min/mg | – | – | – | – | – | – | – | – | – |
| COc1ccc(S(=O)(=O)N2C(=O)[C@@](c3ccc(CN4CCCC4)cc3OC)(N3CCC[C@H]3C(=O)N(C)C)c3cc(Cl)ccc32)c(OC)c1 | 0.81 nM | > 1000 nM | > 1000 nM | 45 nM | 155 µL/min/mg | 117 µL/min/mg | – | – | – | – | – | – | – | – | – |
| COc1ccc(S(=O)(=O)N2C(=O)[C@@](c3cnccc3OC)(N3C[C@H](O)C[C@H]3C(=O)N(C)C)c3cc(Cl)ccc32)c(OC)c1 | 2.1 nM | 49 nM | > 1000 nM | – | 158 µL/min/mg | 413 µL/min/mg | – | – | – | – | – | – | – | – | – |
| COc1ccc(S(=O)(=O)N2C(=O)[C@@](c3cc(CN(C)C)ccc3OC)(N3CCC[C@H]3c3ncco3)c3cc(Cl)ccc32)cc1 | 2 nM | 289 nM | > 1000 nM | 115 nM | 204 µL/min/mg | 217 µL/min/mg | – | – | – | – | – | – | – | – | – |
| COc1ccc(S(=O)(=O)N2C(=O)[C@@](c3cccnc3OC)(N3C[C@H](O)C[C@H]3C(=O)N(C)C)c3cc(Cl)ccc32)c(OC)c1 | 1.3 nM | 55 nM | 618 nM | 42 nM | 323 µL/min/mg | 446 µL/min/mg | – | – | – | – | – | – | – | – | – |
| COc1ccc(S(=O)(=O)N2C(=O)[C@@](c3cccnc3OC)(N3CCCC3c3cccs3)c3cc(Cl)ccc32)c(OC)c1 (mixture of isomers) | > 10000 nM | – | – | – | – | – | – | – | – | – | – | – | – | – | – |
| COc1ccc(S(=O)(=O)N2C(=O)[C@@](c3cnc(OC)nc3OC)(N3C[C@H](O)C[C@H]3C(=O)N(C)C)c3cc(Cl)ccc32)c(OC)c1 | 5.6 nM | 173 nM | 636 nM | 45 nM | 203 µL/min/mg | 366 µL/min/mg | – | – | – | – | – | – | – | – | – |
| COc1ccc(S(=O)(=O)N2C(=O)[C@@](c3cccnc3OC)(N3CCCC3c3ncco3)c3cc(Cl)ccc32)c(OC)c1 (mixture of isomers) | 101 nM | – | – | – | – | – | – | – | – | – | – | – | – | – | – |
| COc1ccc(S(=O)(=O)N2C(=O)[C@@](c3cc(CN4CCCC4)ccc3OC)(N3CCC[C@H]3C(=O)N(C)C)c3cc(Cl)ccc32)cc1 | 0.03 nM | 10 nM | > 1000 nM | 17 nM | 506 µL/min/mg | 101 µL/min/mg | > 100 | > 100 | > 100 | – | – | – | – | – | – |
